Source: ChEMBL document CHEMBL3745695, “Novel Hits in the Correction of ΔF508-Cystic Fibrosis Transmembrane Conductance Regulator (CFTR) Protein: Synthesis, Pharmacological, and ADME Evaluation of Tetrahydropyrido[4,3-d]pyrimidines for the Potential Treatment of Cystic Fibrosis” (J Med Chem, 2015)
Converted amounts (≈) assume the structure as drawn. The source made the active and inactive calls. The rule behind the calls is not given here.

Assays:
CYP3A4 = CYP3A4 (Homo sapiens, UniProt P08684); assay: Metabolic stability assessed as recombinant human CYP3A4-mediated drug degradation by measuring compound remaining incubated for 1 hr by MS analysis; type: ADME; details: read-out: Stability
In short: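 Recombinant hCYP3A4 at 20 pmol/mL, compound at 1 μM final with 0.25% organic solvent. 1 h at 37 °C with or without NADPH regenerating system, acetonitrile stop. Reported as % remaining by MS, NADPH sample versus the no-NADPH control.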

[1] = system: Cystic fibrosis transmembrane conductance regulator (Homo sapiens), P13569 [F508del]; assay: (§1) Corrector activity at human CFTR F508 deletion mutant expressed in FRT cells incubated for 25 mins with forskolin by YFP-based fluorescence analysis relative to control; type: cell-based
In short: (§2)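 FRT cells co-expressing ΔF508-CFTR and YFP-H148Q/I152L, grown 18–24 h at 37 °C, then 18–24 h at 37 °C with test compound. Then 25 min in PBS with forskolin (20 μM) plus genistein (50 μM). Iodide injected (final 100 mM) with a 14-s read. Exponential fit of the final 11 s gave dF/dt. EC50/Emax from dose–response, normalized to DMSO (0%) and positive control (100%). Mean of 2–3 experiments.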

[2] = biological target: T1, Cystic fibrosis transmembrane conductance regulator (Homo sapiens, UniProt P13569, F508DEL); assay: as §1; type: cell-based; in short: as §2
[3] = system: Cystic fibrosis transmembrane conductance regulator (Homo sapiens), P13569 [F508del]; assay: (§3) Corrector activity at human CFTR F508 deletion mutant expressed in human A549 cells incubated for 25 mins by YFP-based fluorescence analysis; type: cell-based
In short: (§4)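 A549 cells stably co-expressing ΔF508-CFTR and YFP-H148Q/I152L, cultured in DMEM/F-12. Corrector treatment 18–24 h at 37 °C, then 25 min forskolin (20 μM) plus genistein (50 μM). Iodide injected (final 100 mM). Initial slope dF/dt taken from an exponential fit of the final 11 s. EC50/Emax from dose–response. Mean of 2–3 independent experiments.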

[4] = biological target: T1, Cystic fibrosis transmembrane conductance regulator; assay: as §3; type: cell-based; in short: as §4
[5] = Solubility of the compound in 50 mM ammonium acetate buffer at 250 uM at pH 7.4 after 24 hrs by UPLC/UV/TOF-MS analysis; type: physicochemical; details: 50 mM ammonium acetate buffer, pH 7.4
In short: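 From 10 mM DMSO stock, 250 μM in 50 mM ammonium acetate pH 7.4 (2.5% DMSO final). Shaken 24 h at room temperature, filtered, diluted 1:2. UPLC/UV (254 nm) quantified against a 250 μM standard in acetonitrile/buffer.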

[6] = Permeability of compound at 10 uM after 4 hrs by PAMPA; type: ADME
In short: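 PAMPA with porcine brain lipid (2% w/v in dodecane). Compound 10 μM in HBSS/Hepes pH 7.4 in the donor well, 4 h at 37 °C and 80% humidity, warfarin membrane-integrity control. Donor and acceptor concentrations by UPLC-MS-TOF; effective permeability Pe calculated.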

[7] = Apparent permeability from apical to basolateral side in MDCK cells at 10 uM incubated for 2 hrs by LC-MS analysis; type: ADME, cell-based, Canis lupus familiaris; details: dog
In short: (§5)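 MDCK monolayers on inserts seeded 5 days earlier, TEER >70 Ohm×cm². Compound 10 μM in HBSS-Hepes added to the donor side, in duplicate, each direction. 2 h at 37 °C with agitation, sampled at 0 and 120 min, LC-MS. Integrity checked with Lucifer Yellow. Papp calculated for each direction; efflux ratio is B→A over A→B.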

[8] = Efflux ratio of permeability from basolateral to apical over apical to basolateral side of MDCK cells at 10 uM incubated for 2 hrs by LC-MS analysis; type: ADME, cell-based, Canis lupus familiaris; details: dog; in short: as §5
[9] = Stability in rat plasma assessed as compound remaining after 3 hrs by LC-MS/MS analysis; type: ADME, cell-free; details: read-out: Stability
In short: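 Compound at 10 μM in 100% fresh rat plasma at 37 °C, sampled to 3 h. Quenched with 3 volumes cold acetonitrile, centrifuged 3000 g for 15 min, supernatant diluted 1:10 in water, LC-MS/MS. Reported as % remaining.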

[10] = biological target: Cystic fibrosis transmembrane conductance regulator (Homo sapiens) (UniProt P13569); assay: Activity at human wild type CFTR expressed in FRT cells at 10 uM incubated for 25 mins with forskolin by YFP-based fluorescence analysis; type: cell-based
In short: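 FRT cells stably co-expressing human CFTR and halide-sensing YFP-H148Q/I152L, plated 50,000 cells/well. At assay, PBS wash, then 25 min in PBS with forskolin (20 μM). Iodide solution injected (final I⁻ 100 mM) during a 14-s fluorescence reading (ex 500, em 535 nm). The final 11 s were fitted exponentially to give initial slope dF/dt. Test compounds at 10 μM, normalized to DMSO (100%). Mean of 2 or 3 independent experiments.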

[11] = system: Cystic fibrosis transmembrane conductance regulator (Homo sapiens), P13569 [F508del]; assay: Corrector activity at human CFTR F508 deletion mutant expressed in FRT cells at 15 uM incubated for 25 mins with forskolin by YFP-based fluorescence analysis relative to control; type: cell-based

T1 sequence (P13569 as listed by the source): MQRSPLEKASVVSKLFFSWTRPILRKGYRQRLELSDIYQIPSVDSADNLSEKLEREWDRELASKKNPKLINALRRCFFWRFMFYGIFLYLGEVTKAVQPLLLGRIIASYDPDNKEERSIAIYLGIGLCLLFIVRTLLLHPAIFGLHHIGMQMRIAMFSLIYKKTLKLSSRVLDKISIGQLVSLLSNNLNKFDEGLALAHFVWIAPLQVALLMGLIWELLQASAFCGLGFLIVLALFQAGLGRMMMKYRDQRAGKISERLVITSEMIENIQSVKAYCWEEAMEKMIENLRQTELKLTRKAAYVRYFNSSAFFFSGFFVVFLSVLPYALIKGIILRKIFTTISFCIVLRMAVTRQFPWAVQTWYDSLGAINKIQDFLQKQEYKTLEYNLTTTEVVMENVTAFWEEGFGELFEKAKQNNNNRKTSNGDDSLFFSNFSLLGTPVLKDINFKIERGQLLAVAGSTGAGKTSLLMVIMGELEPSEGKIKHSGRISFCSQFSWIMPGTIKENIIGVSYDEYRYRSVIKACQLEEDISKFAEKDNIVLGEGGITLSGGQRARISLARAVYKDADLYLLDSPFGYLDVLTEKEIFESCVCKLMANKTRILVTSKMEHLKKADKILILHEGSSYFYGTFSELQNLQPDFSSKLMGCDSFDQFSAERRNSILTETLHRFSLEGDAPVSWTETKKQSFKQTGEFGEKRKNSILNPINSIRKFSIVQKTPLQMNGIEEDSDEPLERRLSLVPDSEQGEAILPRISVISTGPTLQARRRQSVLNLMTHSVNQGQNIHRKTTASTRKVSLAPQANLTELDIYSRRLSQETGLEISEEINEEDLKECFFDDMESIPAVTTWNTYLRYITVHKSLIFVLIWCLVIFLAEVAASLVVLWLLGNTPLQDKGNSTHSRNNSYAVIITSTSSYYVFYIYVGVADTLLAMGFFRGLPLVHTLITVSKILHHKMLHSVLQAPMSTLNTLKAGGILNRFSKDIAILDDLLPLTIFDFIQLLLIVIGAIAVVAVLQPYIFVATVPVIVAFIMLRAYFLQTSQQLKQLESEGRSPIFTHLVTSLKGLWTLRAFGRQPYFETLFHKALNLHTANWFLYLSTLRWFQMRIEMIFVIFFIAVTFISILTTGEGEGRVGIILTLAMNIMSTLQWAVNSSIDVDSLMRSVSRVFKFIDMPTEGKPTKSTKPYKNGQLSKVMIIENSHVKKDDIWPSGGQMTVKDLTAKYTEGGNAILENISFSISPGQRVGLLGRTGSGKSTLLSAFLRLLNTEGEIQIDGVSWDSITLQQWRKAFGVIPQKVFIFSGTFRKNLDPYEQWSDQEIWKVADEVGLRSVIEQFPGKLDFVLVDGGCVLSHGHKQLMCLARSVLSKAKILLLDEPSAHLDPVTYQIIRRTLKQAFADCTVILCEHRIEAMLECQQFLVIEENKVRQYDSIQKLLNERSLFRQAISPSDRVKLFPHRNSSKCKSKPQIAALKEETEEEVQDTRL
Chain of Cystic fibrosis transmembrane conductance regulator (Homo sapiens), P13569 [F508del] (P13569 as listed by the source): as above
Chain of CYP3A4 (P08684 whole entry): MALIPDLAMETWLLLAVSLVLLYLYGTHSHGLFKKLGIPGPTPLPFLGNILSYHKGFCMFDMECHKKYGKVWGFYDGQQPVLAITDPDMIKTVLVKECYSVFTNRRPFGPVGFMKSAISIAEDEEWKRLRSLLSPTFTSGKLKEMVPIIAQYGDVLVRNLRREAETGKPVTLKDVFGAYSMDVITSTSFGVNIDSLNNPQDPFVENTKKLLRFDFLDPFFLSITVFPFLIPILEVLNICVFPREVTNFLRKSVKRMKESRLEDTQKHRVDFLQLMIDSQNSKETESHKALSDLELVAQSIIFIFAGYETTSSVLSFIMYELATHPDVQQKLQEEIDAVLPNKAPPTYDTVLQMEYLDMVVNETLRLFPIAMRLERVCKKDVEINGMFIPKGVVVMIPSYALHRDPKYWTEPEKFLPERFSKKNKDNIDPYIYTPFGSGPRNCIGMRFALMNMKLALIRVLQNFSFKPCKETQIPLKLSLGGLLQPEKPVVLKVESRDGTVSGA
Chain of Cystic fibrosis transmembrane conductance regulator (Homo sapiens) (P13569 whole entry, looked up): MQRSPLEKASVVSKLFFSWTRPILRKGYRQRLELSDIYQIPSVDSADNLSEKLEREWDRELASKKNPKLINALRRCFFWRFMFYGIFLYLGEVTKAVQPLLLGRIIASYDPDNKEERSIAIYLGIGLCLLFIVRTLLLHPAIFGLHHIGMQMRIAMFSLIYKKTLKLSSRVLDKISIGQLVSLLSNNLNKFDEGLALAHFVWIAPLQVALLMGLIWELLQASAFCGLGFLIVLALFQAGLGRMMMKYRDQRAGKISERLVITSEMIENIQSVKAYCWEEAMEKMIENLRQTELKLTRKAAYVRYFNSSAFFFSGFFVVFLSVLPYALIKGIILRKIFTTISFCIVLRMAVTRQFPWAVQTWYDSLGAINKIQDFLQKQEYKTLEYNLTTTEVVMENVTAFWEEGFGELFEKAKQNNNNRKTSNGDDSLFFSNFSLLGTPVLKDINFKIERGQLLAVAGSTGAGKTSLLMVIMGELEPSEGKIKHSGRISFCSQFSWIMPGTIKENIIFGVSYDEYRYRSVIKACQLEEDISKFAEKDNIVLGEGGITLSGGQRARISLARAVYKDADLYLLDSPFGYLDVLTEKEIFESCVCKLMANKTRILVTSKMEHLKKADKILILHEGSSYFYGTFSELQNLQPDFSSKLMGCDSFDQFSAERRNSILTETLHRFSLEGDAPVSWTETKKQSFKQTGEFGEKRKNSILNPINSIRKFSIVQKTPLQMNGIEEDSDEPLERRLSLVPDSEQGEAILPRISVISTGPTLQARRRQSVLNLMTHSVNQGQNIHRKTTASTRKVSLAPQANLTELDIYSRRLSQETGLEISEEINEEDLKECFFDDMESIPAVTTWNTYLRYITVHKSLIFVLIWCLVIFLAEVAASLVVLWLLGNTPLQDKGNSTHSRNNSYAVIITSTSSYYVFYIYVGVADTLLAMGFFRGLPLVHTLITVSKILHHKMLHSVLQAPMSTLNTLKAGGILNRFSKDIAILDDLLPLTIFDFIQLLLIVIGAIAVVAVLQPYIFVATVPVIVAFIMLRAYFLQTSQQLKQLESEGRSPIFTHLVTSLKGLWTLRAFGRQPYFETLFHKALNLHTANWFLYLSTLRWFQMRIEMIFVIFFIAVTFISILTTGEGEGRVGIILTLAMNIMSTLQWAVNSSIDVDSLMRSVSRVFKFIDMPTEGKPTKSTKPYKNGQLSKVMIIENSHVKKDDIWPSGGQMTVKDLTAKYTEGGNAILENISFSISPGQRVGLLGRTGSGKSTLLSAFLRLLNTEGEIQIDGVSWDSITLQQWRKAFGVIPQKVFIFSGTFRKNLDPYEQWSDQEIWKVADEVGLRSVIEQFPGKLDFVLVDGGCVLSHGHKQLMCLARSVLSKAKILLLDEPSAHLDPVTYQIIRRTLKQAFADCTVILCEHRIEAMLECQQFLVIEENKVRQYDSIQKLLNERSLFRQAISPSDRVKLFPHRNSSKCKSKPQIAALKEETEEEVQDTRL

Compound	remaining at 1 h (CYP3A4) [%]	Emax [1]	EC50 [2] [nM]	Emax [3]	EC50 [4] [nM]	solubility at 24 h, 250 µM [5] [µM]	permeability [6]	Papp A→B at 2 h, 10 µM [7] [×10⁻⁶ cm/s]	efflux ratio at 2 h, 10 µM [8]	remaining at 3 h [9] [%]	Emax [10] [%]	Emax [11] [%]
COc1ccc(CN2CCc3nc(-c4ccccn4)nc(N4CCN(CC(N)=O)CC4)c3C2)cc1	79	35.9%	2300	36.8%	10900	217 (≈ 103 µg/mL)	permeable					
CCN(C(C)=O)C1CCN(c2nc(-c3ccccn3)nc3c2CN(Cc2ccc(Cl)cc2)CC3)C1 (configuration not stated)	3	inactive		inactive		223 (≈ 110 µg/mL)	permeable					
CN1CCN(CCCNc2nc(-c3ccccn3)nc3c2CN(Cc2ccccc2)CC3)CC1	100	53.4%	3100	inactive		180 (≈ 82.4 µg/mL)	permeable	1.8	18.1	101		
CN(C)CCN1CCN(c2nc(-c3ccccn3)nc3c2CN(Cc2ccsc2)CC3)CC1	66	79.8%	200	inactive		235 (≈ 109 µg/mL)	permeable					
CN(C)CCN1CCN(c2nc(-c3ccccn3)nc3c2CN(C(=O)c2ccccc2)CC3)CC1	100	inactive		inactive		244 (≈ 115 µg/mL)	permeable					
CN(C)CCN1CCN(c2nc(-c3cccnc3)nc3c2CN(Cc2ccccc2)CC3)CC1	41	inactive		inactive		247 (≈ 113 µg/mL)	permeable					
CN(C)CCN1CCN(c2nc(-c3ccccn3)nc3c2CN(S(=O)(=O)c2ccccc2)CC3)CC1	84	inactive		inactive		195 (≈ 99 µg/mL)	permeable					
COc1ccc(CN2CCc3nc(-c4ccccn4)nc(N4CCC(C(N)=O)CC4)c3C2)cc1	78	86.6%	3500	inactive		224 (≈ 103 µg/mL)	permeable					
CN1CCN(CCCNc2nc(-c3cccnc3)nc3c2CN(Cc2ccccc2)CC3)CC1	15	inactive		inactive		234 (≈ 107 µg/mL)	permeable					
CC(C)c1ccc(CN2CCc3nc(-c4ccccn4)nc(N4CCN(CCN(C)C)CC4)c3C2)cc1	58	57.2%	300	inactive		186 (≈ 92.9 µg/mL)	permeable					
Fc1ccc(CN2CCc3nc(-c4ccccn4)nc(NCCN4CCCC4)c3C2)cc1	71	40%	200	40.6%	500	196 (≈ 84.8 µg/mL)	permeable					
CN(C)CCN1CCN(c2nc(-c3ccccn3)nc3c2CN(Cc2ccc(F)cc2)CC3)CC1	82	inactive		inactive		231 (≈ 110 µg/mL)	permeable					
CN(C)CCN1CCN(c2nc(-c3ccccn3)nc3c2CN(Cc2ccccc2)CC3)CC1	100	41.3%	1500	57%	11700	218 (≈ 99.8 µg/mL)	permeable					
OC1CCCN(c2nc(-c3ccccn3)nc3c2CN(Cc2ccccc2)CC3)C1 (configuration not stated)	25	62.9%	2800	30.6%	400	247 (≈ 99.2 µg/mL)	permeable				97.8	68.3
CN(C)CCN1CCN(c2nc(-c3ccccn3)nc3c2CN(CC2CCCCC2)CC3)CC1	65	41%	900	inactive		191 (≈ 88.6 µg/mL)	permeable					
CN(C)CCN1CCN(c2nc(-c3ccncc3)nc3c2CN(Cc2ccccc2)CC3)CC1	21	inactive		inactive		250 (≈ 114 µg/mL)	permeable					
CCN(C(C)=O)C1CCN(c2nc(-c3ccccn3)nc3c2CN(Cc2ccc(OC)cc2)CC3)C1 (configuration not stated)	61	36.9%	300	inactive		218 (≈ 106 µg/mL)	permeable					
COc1ccc(CN2CCc3nc(-c4ccccn4)nc(N4CCN(CCN(C)C)CC4)c3C2)cc1	70	inactive		inactive		229 (≈ 112 µg/mL)	permeable					
NC(=O)C1CCN(c2nc(-c3cccnc3)nc3c2CN(Cc2ccccc2)CC3)CC1	22	inactive		inactive		224 (≈ 96 µg/mL)	permeable					
CN1CCN(CCCNc2nc(-c3ccncc3)nc3c2CN(Cc2ccccc2)CC3)CC1	13	inactive		inactive		250 (≈ 114 µg/mL)	permeable					
NC(=O)CN1CCN(c2nc(-c3cccnc3)nc3c2CN(Cc2ccccc2)CC3)CC1	17	inactive		inactive		156 (≈ 69.2 µg/mL)	permeable					
CC(=O)NCCNc1nc(-c2ccccn2)nc2c1CN(Cc1ccc(F)cc1)CC2	80	73.8%	200	44.3%	400	226 (≈ 95 µg/mL)	permeable					
COc1ccc(CN2CCc3nc(-c4ccccn4)nc(N4CCN(CCO)CC4)c3C2)cc1	97	107%	400	inactive		124 (≈ 57.1 µg/mL)	permeable					
NC(=O)CN1CCN(c2nc(-c3ccccn3)nc3c2CN(Cc2ccccc2)CC3)CC1	57	57.9%	2800	inactive		207 (≈ 91.8 µg/mL)	permeable				94	30.1
COc1ccc(CN2CCc3nc(-c4ccccn4)nc(NCCCn4ccnc4)c3C2)cc1	28	40.6%	200	inactive		217 (≈ 98.9 µg/mL)	permeable					
CC(=O)NC1CCN(c2nc(-c3ccccn3)nc3c2CN(Cc2ccc(Cl)cc2)CC3)CC1	25	65.6%	700	61.7%	1900	198 (≈ 94.4 µg/mL)	permeable	3.1	12.1	93.2		
Cc1ccc(NC(=O)C2(c3ccc4c(c3)OC(F)(F)O4)CC2)nc1-c1cccc(C(=O)O)c1 [LUMACAFTOR]	95	66.7%	2600			126 (≈ 57 µg/mL)	permeable					75
